Measured values pooled from the literature.
Lines come from different studies, so protocols differ.
Sialidase-2: Sialidase-2 (Homo sapiens, UniProt Q9Y3R4)
ACHE: Acetylcholinesterase (ACHE, Homo sapiens, UniProt P22303)
FABP4: Fatty acid-binding protein, adipocyte (FABP4, Homo sapiens, UniProt P15090)

SMILES | target | test | test system | conditions | IC50 [µM]
CC(C)(C)c1cn([C@H]2[C@H]([C@H](O)[C@H](O)CO)OC(C(=O)O)=C[C@@H]2O)nn1 | Sialidase-2 | enzyme activity, inhibitor |  |  | 32
O=c1cc(CSc2ccc(N=Cc3ccc(C(F)(F)F)cc3)cc2)occ1O | ACHE | enzyme activity, inhibitor, Ellman |  |  | 13.3
COC(=O)[C@@H](NC(=O)COc1c(NC(C)=O)cc(-c2nc3ccccc3s2)cc1OC)C(C)C | ACHE | enzyme activity, inhibitor, Ellman |  |  | > 264
CC(C)(C)c1cccc(C=Nc2ccc(SCc3cc(=O)c(O)co3)cc2)c1 | ACHE | enzyme activity, inhibitor, Ellman |  |  | 6.45
CCOC(=O)c1ccc(OC(=O)CCCCCN=C(N)N)cc1 | Kallikrein-13 (Homo sapiens, UniProt Q9UKR3) | enzyme activity, inhibitor |  |  | 12.2
O=C(O)C(F)(F)C(F)(F)C(F)(F)C(F)(F)C(F)(F)C(F)(F)C(F)(F)C(F)(F)C(F)(F)F | FABP4 | ligand displacement, fluorescence |  | pH 7.5 | 3.54
COC(=O)[C@H](C)NC(=O)COc1c(NC(C)=O)cc(-c2nc3ccccc3s2)cc1OC | ACHE | enzyme activity, inhibitor, Ellman |  |  | > 280
CC(C)CCC(=O)N[C@H]1[C@H]([C@H](O)[C@H](O)CO)OC(C(=O)O)=C[C@@H]1O | Sialidase-2 | enzyme activity, inhibitor |  |  | 10
O=C(O)C(F)(F)C(F)(F)C(F)(F)C(F)(F)C(F)(F)F | FABP4 | ligand displacement, fluorescence |  | pH 7.5 | 209
COc1c2c(cc3c1-c1c(cc4c(c1OC)OCO4)C[C@H](C)[C@H](C)C3)OCO2 | Dipeptidyl peptidase 4 (DPP4, Homo sapiens, UniProt P27487) | enzyme activity, inhibitor, fluorescence |  |  | > 100
CC(C)(C)CN[C@H]1[C@H]([C@H](O)[C@H](O)CO)OC(C(=O)O)=C[C@@H]1O | Sialidase-2 | enzyme activity, inhibitor |  |  | 120
COc1cc(-c2nc3ccccc3s2)cc(NC(C)=O)c1OCC(=O)N[C@H](Cc1ccccc1)C(=O)O | ACHE | enzyme activity, inhibitor, Ellman |  |  | > 246
O=c1cc(CSc2ccc(N=Cc3ccc(F)cc3)cc2)occ1O | ACHE | enzyme activity, inhibitor, Ellman |  |  | 1.44
O=C(O)C(F)(F)C(F)(F)C(F)(F)C(F)(F)C(F)(F)C(F)(F)C(F)(F)C(F)(F)C(F)(F)C(F)(F)C(F)(F)F | Sterol carrier protein 2 (Homo sapiens, UniProt P22307) | ligand displacement, fluorescence |  |  | 2.37
O=c1cc(CSc2ccc(N=Cc3ccccc3Br)cc2)occ1O | ACHE | enzyme activity, inhibitor, Ellman |  |  | 1.34
CC(C)(C)CC(=O)N[C@H]1[C@H]([C@H](O)[C@H](O)CO)OC(C(=O)O)=C[C@@H]1O | Sialidase-2 | enzyme activity, inhibitor |  |  | 80
COc1ccccc1C=Nc1ccc(SCc2cc(=O)c(O)co2)cc1 | ACHE | enzyme activity, inhibitor, Ellman |  |  | 6.23
CC(C)Cc1cn([C@H]2[C@H]([C@H](O)[C@H](O)CO)OC(C(=O)O)=C[C@@H]2O)nn1 | Sialidase-2 | enzyme activity, inhibitor |  |  | 1.4
Cc1cccc(C=Nc2ccc(SCc3cc(=O)c(O)co3)cc2)c1 | ACHE | enzyme activity, inhibitor, Ellman |  |  | 5.66
O=C(O)C1=C[C@H](O)[C@@H](NCc2ccc(-c3ccccc3)cc2)[C@H]([C@H](O)[C@H](O)CO)O1 | Sialidase-2 | enzyme activity, inhibitor |  |  | 230
CC(=O)c1c(C)c2cnc(Nc3ccc(C4CCN(CCS(C)(=O)=O)CC4)cn3)nc2n(C2CCCC2)c1=O | Cytochrome P450 2C8 (CYP2C8, Homo sapiens, UniProt P10632) | enzyme activity, inhibitor | human, liver microsomes |  | > 10
